Measured values: publication PMC9390995 (Science Advances, 2022)

Legend:
JAK1 = JAK1 (Homo sapiens, UniProt P23458); details: biochemical assays; cited from earlier work
JAK2 = details: read-out: IC50 against JAK2; cited from earlier work
[1] = system: p-STAT5/p-STAT6 in hPBMCs; test: γc cytokine-stimulated STAT phosphorylation, Western blot; assay type: cell-based, human; details: fig. S1
Method in brief: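 hPBMCs in RPMI 1640 with 10% FBS at 37°C, 5% CO2, plated 5×10^5 per well. Pretreated 1 h with test compound, then stimulated with IL-2, IL-4, IL-7, IL-9, IL-15 or IL-21. Lysed in RIPA buffer with protease/phosphatase inhibitors. p-STAT5/p-STAT6 by Western blot normalized to GAPDH; three independent experiments.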

Sequence of JAK1 (P23458 whole entry): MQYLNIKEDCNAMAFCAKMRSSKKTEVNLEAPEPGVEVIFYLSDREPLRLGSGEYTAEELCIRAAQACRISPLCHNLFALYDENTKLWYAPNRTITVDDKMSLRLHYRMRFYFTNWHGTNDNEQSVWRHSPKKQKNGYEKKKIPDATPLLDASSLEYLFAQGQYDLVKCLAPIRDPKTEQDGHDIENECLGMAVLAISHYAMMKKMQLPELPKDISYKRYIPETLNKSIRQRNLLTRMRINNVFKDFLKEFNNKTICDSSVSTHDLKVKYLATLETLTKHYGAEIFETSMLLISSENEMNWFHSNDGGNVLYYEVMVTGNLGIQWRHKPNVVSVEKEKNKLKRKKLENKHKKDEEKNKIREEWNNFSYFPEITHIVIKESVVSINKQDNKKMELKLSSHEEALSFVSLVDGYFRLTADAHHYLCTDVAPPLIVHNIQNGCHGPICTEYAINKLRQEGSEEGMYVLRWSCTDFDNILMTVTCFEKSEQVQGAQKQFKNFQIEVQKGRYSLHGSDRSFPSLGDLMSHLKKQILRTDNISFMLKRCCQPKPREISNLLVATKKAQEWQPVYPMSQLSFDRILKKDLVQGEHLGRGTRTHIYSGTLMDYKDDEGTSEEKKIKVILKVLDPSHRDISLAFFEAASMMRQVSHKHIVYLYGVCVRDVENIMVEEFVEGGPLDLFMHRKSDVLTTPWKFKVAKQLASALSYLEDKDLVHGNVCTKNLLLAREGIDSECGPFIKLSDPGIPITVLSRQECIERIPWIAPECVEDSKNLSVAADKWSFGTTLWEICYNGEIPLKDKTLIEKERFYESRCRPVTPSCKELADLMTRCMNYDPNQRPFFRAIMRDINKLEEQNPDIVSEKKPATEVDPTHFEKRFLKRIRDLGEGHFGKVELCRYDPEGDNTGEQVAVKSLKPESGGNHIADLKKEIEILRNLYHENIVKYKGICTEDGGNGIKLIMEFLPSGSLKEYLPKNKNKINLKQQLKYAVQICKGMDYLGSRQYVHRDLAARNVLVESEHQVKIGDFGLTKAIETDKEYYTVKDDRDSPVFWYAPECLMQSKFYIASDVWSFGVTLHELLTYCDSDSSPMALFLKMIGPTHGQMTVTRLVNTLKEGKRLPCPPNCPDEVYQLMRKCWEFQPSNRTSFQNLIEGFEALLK

Structure (SMILES)	preference for JAK1 over JAK2 (JAK1)	IC50 (JAK2)	IL-2-induced p-STAT5 levels [1]
O=C(Nc1nc2cccc(-c3ccc(CN4CCS(=O)(=O)CC4)cc3)n2n1)C1CC1 [filgotinib]	2.8 fold		
C=CC(=O)N1C[C@H](Nc2ncnc3[nH]ccc23)CC[C@@H]1C [Ritlecitinib, 1-((2S,5R)-5-((7H-pyrrolo[2,3-d]pyrimidin-4-yl)amino)-2-methylpiperidin-1-yl)prop-2-en-1-one]		> 10 µM	potent inhibition
CC[C@@H]1CN(C(=O)NCC(F)(F)F)C[C@@H]1c1cnc2cnc3[nH]ccc3n12 [upadacitinib]	2.4 fold		
